Consider 18 compounds from ChEMBL document CHEMBL2311295 (J Med Chem, 2013).

In general, IC50 refers to the point on the concentration scale where inhibition reaches its midpoint. A higher IC50 goes with lower potency. One may read the inhibition as the percentage by which the read-out fell short of the control. A high value points to strong suppression.

Test [1] deals with HCT-116/VM46. The experiment in a line: Cytotoxicity against vinblastine-resistant human HCT116/VM46 cells after 72 hrs by phosphatase assay. To be noted: HCT-116/VM46, 72 h. The format is functional, cell-based. Summed up:
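Cells diluted to 30,000 cells/mL in DMEM with 10% FBS and seeded into 96-well plates (100 μL per well), then grown 24 h at 37 °C under 5% CO2. Test agents were made as 1 mM DMSO stocks with 10-fold serial dilutions and tested at six concentrations over 0–1,000 nM or 0–10,000 nM, in duplicate, for 72 h. Acid phosphatase read-out: substrate in 0.1 M NaOAc pH 5.5 with 0.1% Triton X-100, 15 min at 37 °C, stopped with NaOH, A405. IC50 is the mean of 4–16 determinations.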

Test [2] deals with HCT-116. The test can be described thus: Cytotoxicity against human HCT116 cells after 72 hrs by phosphatase assay. The format is functional, cell-based. To be noted: HCT-116, 72 h. The method in brief: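 Cells diluted to 30,000 cells/mL in DMEM with 10% FBS and seeded into 96-well plates (100 μL per well), then grown 24 h at 37 °C under 5% CO2. Test agents were made as 1 mM DMSO stocks with 10-fold serial dilutions and tested at six concentrations over 0–1,000 nM or 0–10,000 nM, in duplicate, for 72 h. Acid phosphatase read-out: substrate in 0.1 M NaOAc pH 5.5 with 0.1% Triton X-100, 15 min at 37 °C, stopped with NaOH, A405.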

Test [3] deals with HCT-116. The test can be described thus: Ratio of vinblastine IC50 to compound IC50 for human HCT116 cells. The format is functional. Summed up:
(§1)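 Both IC50 values come from the 72 h acid phosphatase (A405) proliferation assay: six concentrations over 0–1,000 or 0–10,000 nM, with each value the mean of 4–16 determinations.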

The next test addresses Tubulin (Sus scrofa) (UniProt P02554+P02550). The test can be described thus: Displacement of [3H]-vinblastine from pig tubulin at 7.2 x 10^-5 M after 60 mins. The format is protein assay. Summed up: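 Purified porcine tubulin (100 µL tubulin solution diluted with 850 µL general tubulin buffer) preincubated with 25 µL of 7.2 × 10⁻⁵ M ³H-vinblastine, 15 min at 37 °C. Then 25 µL of 7.2 × 10⁻⁵ M unlabeled test alkaloid added, incubation continued 60 min. Displacement of bound ³H-vinblastine measured by a previously described procedure.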
Background: Loss of bound radioactivity is the signal in a displacement assay; it reports binding, not function.

In test [4] the test system is HCT-116. The test can be described thus: Ratio of IC50 for vinblastine-resistant human HCT116/VM46 cells to IC50 for human HCT116 cells. The format is functional. Summed up: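 Ratio of IC50 in HCT116/VM46 to IC50 in HCT116. Both IC50 values come from the 72 h phosphatase (A405) growth inhibition assay: six concentrations up to 1,000 or 10,000 nM, run in duplicate, averaging 4–16 determinations each.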

The test system of test [5] is HCT-116/VM46. The experiment in a line: Ratio of vinblastine IC50 to compound IC50 for vinblastine-resistant human HCT116/VM46 cells. The format is functional. Summed up:
as §1

Molecules are shown by their SMILES.

Sequence of Tubulin (Sus scrofa) (P02550 whole entry, looked up): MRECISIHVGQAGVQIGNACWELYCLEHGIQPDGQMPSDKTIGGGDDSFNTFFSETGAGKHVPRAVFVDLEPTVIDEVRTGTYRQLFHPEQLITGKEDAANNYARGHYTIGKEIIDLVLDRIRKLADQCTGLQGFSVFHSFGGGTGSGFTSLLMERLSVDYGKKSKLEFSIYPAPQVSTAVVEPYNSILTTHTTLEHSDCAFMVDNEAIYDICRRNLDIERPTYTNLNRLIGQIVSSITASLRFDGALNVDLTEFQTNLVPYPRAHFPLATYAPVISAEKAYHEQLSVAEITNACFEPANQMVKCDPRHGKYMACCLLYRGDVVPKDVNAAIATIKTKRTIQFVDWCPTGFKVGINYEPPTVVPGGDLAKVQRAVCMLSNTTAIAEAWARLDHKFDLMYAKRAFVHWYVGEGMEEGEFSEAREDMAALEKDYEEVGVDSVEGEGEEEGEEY
Sequence of Tubulin (Sus scrofa) (P02554 whole entry, looked up): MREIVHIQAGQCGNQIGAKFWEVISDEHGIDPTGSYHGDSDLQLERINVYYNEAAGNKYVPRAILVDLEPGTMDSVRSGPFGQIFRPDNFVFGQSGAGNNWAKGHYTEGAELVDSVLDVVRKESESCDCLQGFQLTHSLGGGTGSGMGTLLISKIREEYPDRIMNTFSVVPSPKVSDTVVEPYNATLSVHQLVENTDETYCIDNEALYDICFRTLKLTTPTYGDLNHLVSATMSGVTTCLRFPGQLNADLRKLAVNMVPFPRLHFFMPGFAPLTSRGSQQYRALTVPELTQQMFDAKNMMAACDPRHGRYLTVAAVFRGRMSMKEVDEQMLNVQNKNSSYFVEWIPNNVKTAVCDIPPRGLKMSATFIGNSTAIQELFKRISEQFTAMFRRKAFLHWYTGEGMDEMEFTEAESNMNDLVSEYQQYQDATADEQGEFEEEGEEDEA

Regarding `CC[C@]1(NC(=O)NC)C[C@H]2CN(CCc3c([nH]c4ccccc34)[C@@](C(=O)OC)(c3cc4c(cc3OC)N(C)[C@H]3[C@@](O)(C(=O)OC)[C@H](OC(C)=O)[C@]5(CC)C=CCN6CC[C@]43[C@@H]65)C2)C1`, the results for the concentration for half-maximal inhibition (IC50) in the test on HCT-116/VM46 [1] and in the test with HCT-116 [2] were 0.53 µM and 0.00082 µM, respectively. Moreover, in the test with HCT-116 [3], the “Ratio IC50” value is on record as 10.

Consider `CC[C@]1(NC(=O)NC2CC2)C[C@H]2CN(CCc3c([nH]c4ccccc34)[C@@](C(=O)OC)(c3cc4c(cc3OC)N(C)[C@H]3[C@@](O)(C(=O)OC)[C@H](OC(C)=O)[C@]5(CC)C=CCN6CC[C@]43[C@@H]65)C2)C1`, for which the IC50 in the test with HCT-116/VM46 [1] is 0.085 µM; in the test on HCT-116 [2], 0.00073 µM. The “Ratio IC50” value with HCT-116 [3] is listed as 10.

Consider `CCCNC(=O)N[C@@]1(CC)C[C@H]2CN(CCc3c([nH]c4ccccc34)[C@@](C(=O)OC)(c3cc4c(cc3OC)N(C)[C@H]3[C@@](O)(C(=O)OC)[C@H](OC(C)=O)[C@]5(CC)C=CCN6CC[C@]43[C@@H]65)C2)C1`, for which the half-maximal inhibitory concentration (IC50) came to 0.22 µM in the test on HCT-116/VM46 [1] and 0.0027 µM with HCT-116 [2]. Further, in the test with HCT-116 [3], the “Ratio IC50” value amounted to 10.

On to `CC[C@]1(NC(=O)NC(C)C)C[C@H]2CN(CCc3c([nH]c4ccccc34)[C@@](C(=O)OC)(c3cc4c(cc3OC)N(C)[C@H]3[C@@](O)(C(=O)OC)[C@H](OC(C)=O)[C@]5(CC)C=CCN6CC[C@]43[C@@H]65)C2)C1`, for which the half-maximal inhibitory concentration (IC50) in the test on HCT-116/VM46 [1] stood at 0.53 µM; in the test on HCT-116 [2] it was 0.0057 µM. Also, in the test with HCT-116 [3], the “Ratio IC50” value worked out at 10.

`CC[C@]1(NC(=O)Nc2cccc(OC)c2)C[C@H]2CN(CCc3c([nH]c4ccccc34)[C@@](C(=O)OC)(c3cc4c(cc3OC)N(C)[C@H]3[C@@](O)(C(=O)OC)[C@H](OC(C)=O)[C@]5(CC)C=CCN6CC[C@]43[C@@H]65)C2)C1`: the half-inhibitory concentration (IC50) in the test on HCT-116/VM46 [1] turned out to be 0.08 µM; in the test on HCT-116 [2], 0.00077 µM. The “Ratio IC50” value in the test on HCT-116 [3] is listed as 10.

Take `CCNC(=O)N[C@@]1(CC)C[C@H]2CN(CCc3c([nH]c4ccccc34)[C@@](C(=O)OC)(c3cc4c(cc3OC)N(C)[C@H]3[C@@](O)(C(=O)OC)[C@H](OC(C)=O)[C@]5(CC)C=CCN6CC[C@]43[C@@H]65)C2)C1`: the figures for the IC50 in the test with HCT-116/VM46 [1] and with HCT-116 [2] were 0.09 µM and 0.00073 µM, respectively. Moreover, the “Ratio IC50” value in the test on HCT-116 [3] is listed as 10.

The compound `CC[C@]1(NC(=O)N(C)C)C[C@H]2CN(CCc3c([nH]c4ccccc34)[C@@](C(=O)OC)(c3cc4c(cc3OC)N(C)[C@H]3[C@@](O)(C(=O)OC)[C@H](OC(C)=O)[C@]5(CC)C=CCN6CC[C@]43[C@@H]65)C2)C1` had an inhibition on Tubulin (Sus scrofa) of 45.1%. Also, the results for the IC50 in the test on HCT-116/VM46 [1] and in the test on HCT-116 [2] were 0.08 µM and 0.0028 µM, respectively. For the same compound, the “Ratio IC50” value in the test with HCT-116 [4] worked out at 10.

On Tubulin (Sus scrofa), `CC[C@]1(NC(=O)Nc2ccc(-c3ccccc3)cc2)C[C@H]2CN(CCc3c([nH]c4ccccc34)[C@@](C(=O)OC)(c3cc4c(cc3OC)N(C)[C@H]3[C@@](O)(C(=O)OC)[C@H](OC(C)=O)[C@]5(CC)C=CCN6CC[C@]43[C@@H]65)C2)C1` had an inhibition of 48.5%. Further, the 50% inhibitory concentration (IC50) worked out at 0.47 µM with HCT-116/VM46 [1] and 0.0069 µM in the test on HCT-116 [2].

Regarding `CC[C@]1(O)C[C@H]2CN(CCc3c([nH]c4ccc(F)cc34)[C@@](C(=O)OC)(c3cc4c(cc3OC)N(C)[C@H]3[C@@](O)(C(=O)OC)[C@H](OC(C)=O)[C@]5(CC)C=CCN6CC[C@]43[C@@H]65)C2)C1`, in the test on HCT-116 [3], the “Ratio IC50” value is 8.

For `CC[C@]1(NC(=O)Nc2ccccc2OC)C[C@H]2CN(CCc3c([nH]c4ccccc34)[C@@](C(=O)OC)(c3cc4c(cc3OC)N(C)[C@H]3[C@@](O)(C(=O)OC)[C@H](OC(C)=O)[C@]5(CC)C=CCN6CC[C@]43[C@@H]65)C2)C1`, the half-maximal inhibitory concentration (IC50) with HCT-116/VM46 [1] came out at 0.065 µM; in the test on HCT-116 [2], 0.00077 µM. Further, the “Ratio IC50” value in the test on HCT-116 [3] is recorded as 10.

In the case of `CC[C@]1(NC(=S)NC2CCCCC2)C[C@H]2CN(CCc3c([nH]c4ccccc34)[C@@](C(=O)OC)(c3cc4c(cc3OC)N(C)[C@H]3[C@@](O)(C(=O)OC)[C@H](OC(C)=O)[C@]5(CC)C=CCN6CC[C@]43[C@@H]65)C2)C1`, the figures for the concentration for half-maximal inhibition (IC50) with HCT-116/VM46 [1] and with HCT-116 [2] were 0.52 µM and 0.02 µM, respectively. The Ratio IC50 with HCT-116 [4] is 26.

Turning to `CC[C@]1(NC(=O)N2CCCCC2)C[C@H]2CN(CCc3c([nH]c4ccccc34)[C@@](C(=O)OC)(c3cc4c(cc3OC)N(C)[C@H]3[C@@](O)(C(=O)OC)[C@H](OC(C)=O)[C@]5(CC)C=CCN6CC[C@]43[C@@H]65)C2)C1`, the values for the IC50 in the test with HCT-116/VM46 [1] and in the test with HCT-116 [2] were 0.05 µM and 0.0039 µM, respectively. The Ratio IC50 in the test with HCT-116 [4] turned out to be 10.

Regarding `CCNC(=O)N[C@@]1(CC)C[C@H]2CN(CCc3c([nH]c4ccc(F)cc34)[C@@](C(=O)OC)(c3cc4c(cc3OC)N(C)[C@H]3[C@@](O)(C(=O)OC)[C@H](OC(C)=O)[C@]5(CC)C=CCN6CC[C@]43[C@@H]65)C2)C1`, the IC50 was determined as 0.07 µM in the test on HCT-116/VM46 [1] and 0.00062 µM with HCT-116 [2]. In addition, the “Ratio IC50” value in the test on HCT-116/VM46 [5] and in the test on HCT-116 [3] was 10 throughout.

Regarding `CC[C@]1(NC(N)=S)C[C@H]2CN(CCc3c([nH]c4ccccc34)[C@@](C(=O)OC)(c3cc4c(cc3OC)N(C)[C@H]3[C@@](O)(C(=O)OC)[C@H](OC(C)=O)[C@]5(CC)C=CCN6CC[C@]43[C@@H]65)C2)C1`, the 50% inhibitory concentration (IC50) came out at 2 µM in the test on HCT-116/VM46 [1] and 0.0077 µM in the test with HCT-116 [2].

`CCN(CC)C(=O)N[C@@]1(CC)C[C@H]2CN(CCc3c([nH]c4ccccc34)[C@@](C(=O)OC)(c3cc4c(cc3OC)N(C)[C@H]3[C@@](O)(C(=O)OC)[C@H](OC(C)=O)[C@]5(CC)C=CCN6CC[C@]43[C@@H]65)C2)C1`: the IC50 in the test with HCT-116/VM46 [1] is 0.45 µM; with HCT-116 [2] it was 0.0067 µM.

For `CC[C@]1(NC(N)=O)C[C@H]2CN(CCc3c([nH]c4ccccc34)[C@@](C(=O)OC)(c3cc4c(cc3OC)N(C)[C@H]3[C@@](O)(C(=O)OC)[C@H](OC(C)=O)[C@]5(CC)C=CCN6CC[C@]43[C@@H]65)C2)C1`, the IC50 worked out at 4.4 µM in the test with HCT-116/VM46 [1] and 0.0075 µM in the test with HCT-116 [2].

Take `CCNC(=O)N(C)[C@@]1(CC)C[C@H]2CN(CCc3c([nH]c4ccccc34)[C@@](C(=O)OC)(c3cc4c(cc3OC)N(C)[C@H]3[C@@](O)(C(=O)OC)[C@H](OC(C)=O)[C@]5(CC)C=CCN6CC[C@]43[C@@H]65)C2)C1`: the IC50 turned out to be 8.5 µM in the test with HCT-116/VM46 [1] and 0.52 µM in the test on HCT-116 [2].

On to `CC[C@]1(NC(=S)Nc2ccccc2)C[C@H]2CN(CCc3c([nH]c4ccccc34)[C@@](C(=O)OC)(c3cc4c(cc3OC)N(C)[C@H]3[C@@](O)(C(=O)OC)[C@H](OC(C)=O)[C@]5(CC)C=CCN6CC[C@]43[C@@H]65)C2)C1`, for which the IC50 in the test on HCT-116/VM46 [1] was 0.65 µM; with HCT-116 [2], 0.04 µM.
